# According to ChEMBL document CHEMBL2440102, “Furanylazaindoles: potent anticancer agents in vitro and in vivo” (J Med Chem, 2013):
# Activity calls are given as the source filed them. No cut-off for these calls is given here.
# Key:
# [1] = target: Tubulin; assay: Displacement of [3H]-colchicine from biotin-labeled tubulin (unknown origin) after 2 hrs by scintillation proximity assay; assay type: protein-complex assay, Homo sapiens
# [2] = target: T1, Tubulin (Homo sapiens) (UniProt P68371+Q9H4B7+P0DPH7+P68366+Q13509+Q71U36+P04350+Q3ZCM7+P07437+P68363+Q9BQE3+Q6PEY2+Q13885+Q9BVA1+Q9BUF5); assay: Displacement of [3H]-colchicine from biotin-labeled tubulin (unknown origin) at 1 uM after 2 hrs by scintillation proximity assay relative to control; assay type: protein-complex assay
# [3] = target: T1, Tubulin (Homo sapiens); assay: Displacement of [3H]-colchicine from biotin-labeled tubulin (unknown origin) at 5 uM after 2 hrs by scintillation proximity assay relative to control; assay type: protein-complex assay
# [4] = tested on: HUVEC; assay: Induction of vascular disrupting activity in HUVEC assessed as VEGF-induced tube formation at 1000 nM after 4 hrs by microscopic analysis; assay type: functional, cell-based; settings: Homo sapiens
# Procedure, shortened: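 HUVECs plated at 2×10^4 cells/well on Matrigel in 20% FBS M199 with 20 ng/mL VEGF; capillaries formed over 4 h before compound or DMSO vehicle added. Imaged at addition and 4 h later; capillary tube networks counted manually under microscope (100×). Expressed relative to vehicle; mean ± SD of three separate experiments.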
# [5] = tested on: KB; assay: Cytotoxicity against human KB cells assessed as growth inhibition after 72 hrs by methylene blue staining-based assay; assay type: functional, cell-based
# [6] = Cytotoxicity against human H460 cells assessed as growth inhibition after 72 hrs by methylene blue staining-based assay; assay type: functional, cell-based; settings: NCI-H460, 72 h
# [7] = Cytotoxicity against human KB-VIN10 cells overexpressing P-gp170/MDR assessed as growth inhibition after 72 hrs by methylene blue staining-based assay; assay type: functional, cell-based; settings: KB-VIN10, 72 h
# [8] = tested on: HUVEC; assay: Induction of vascular disrupting activity in HUVEC assessed as VEGF-induced tube formation at 100 to 1000 nM after 4 hrs by microscopic analysis; assay type: functional, cell-based; settings: Homo sapiens
# [9] = Cytotoxicity against human KB-7d cells overexpressing MRP assessed as growth inhibition after 72 hrs by methylene blue staining-based assay; assay type: functional, cell-based; settings: KB7D
# [10] = Cytotoxicity against human KB-S15 cells overexpressing P-gp170/MDR assessed as growth inhibition after 72 hrs by methylene blue staining-based assay; assay type: functional, cell-based; settings: KB-S15, 72 h
# [11] = tested on: HT-29; assay: Cytotoxicity against human HT-29 cells assessed as growth inhibition after 72 hrs by methylene blue staining-based assay; assay type: functional, cell-based; settings: HT-29, 72 h
# [12] = Inhibition of bovine brain MAP-rich tubulin polymerization measured every 30 secs for 30 mins by turbidometric method; design: species or system Bos taurus
# [13] = tested on: MKN-45; assay: Cytotoxicity against human MKN45 cells assessed as growth inhibition after 72 hrs by methylene blue staining-based assay; assay type: functional, cell-based; settings: MKN-45, 72 h
# [14] = tested on: KB; assay: Induction of microtubule depolymerization in human KB cells at 1 uM after 6 hrs by immunofluorescence microscopic analysis; assay type: cell-based
# Procedure, shortened: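 KB cells on coverslips exposed to compound for 6 h; fixed in MeOH/Me2CO (1:1) at -20 °C for 1 h, blocked with 5% skim milk in PBS for 1 h, then anti-α-tubulin monoclonal (1:500) for 2 h and FITC-conjugated secondary (1:200) for 1 h at room temperature. Microtubule network viewed by fluorescence microscopy.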
smiles,measurement,setting,value
COc1ccc(S(=O)(=O)n2ccc3ccnc(-c4ccco4)c32)cc1,Ki,[1],380 nM
same,inhibition,[2],63%
same,inhibition,[3],81%
COc1ccc(S(=O)(=O)n2ccc3ccnc(-c4ccc(C(F)(F)F)cc4)c32)cc1,inhibition,[2],35%
same,inhibition,[3],65%
COc1ccc(S(=O)(=O)n2ccc3ccnc(-c4ccc(Cl)cc4)c32)cc1,inhibition,[2],41%
same,inhibition,[3],72%
COc1ccc(S(=O)(=O)n2ccc3ccnc(-c4ccc(N(C)C)cc4)c32)cc1,inhibition,[2],41%
same,inhibition,[3],74%
COc1ccc(S(=O)(=O)n2ccc3ccnc(-c4ccc([N+](=O)[O-])cc4)c32)cc1,inhibition,[2],21%
same,inhibition,[3],46%
COc1ccc(S(=O)(=O)n2ccc3ccnc(-c4ccccc4)c32)cc1,inhibition,[2],42%
same,inhibition,[3],63%
COc1ccc(S(=O)(=O)n2ccc3ccnc(-c4cccs4)c32)cc1,inhibition,[2],30%
same,inhibition,[3],70%
COc1ccc(S(=O)(=O)n2ccc3ccnc(-c4ccncc4)c32)cc1,inhibition,[2],35%
same,inhibition,[3],59%
O=c1[nH]cc(F)c(=O)[nH]1,Activity,[4],inactive
COc1ccc(S(=O)(=O)Nc2cccnc2Nc2ccc(O)cc2)cc1 [ABT-751],IC50,[5],251 nM
same,Ki,[1],1510 nM
same,IC50,[6],218 nM
same,IC50,[7],227 nM
same,Activity,[8],Active
same,IC50,[9],205 nM
same,IC50,[10],206 nM
same,IC50,[11],339 nM
same,IC50,[12],3300 nM
same,IC50,[13],166 nM
COc1cc2c(c(OC)c1OC)-c1ccc(OC)c(=O)cc1[C@@H](NC(C)=O)CC2 [COLCHICINE],IC50,[6],19.8 nM
same,IC50,[7],122 nM
same,IC50,[9],51.8 nM
same,IC50,[10],35.4 nM
same,IC50,[11],15.2 nM
same,IC50,[13],11.5 nM
same,Activity,[14],Active
COc1ccc(/C=C\c2cc(OC)c(OC)c(OC)c2)cc1O [COMBRETASTATIN A4],IC50,[12],2100 nM
COc1cc([C@@H]2c3cc4c(cc3[C@@H](O[C@@H]3O[C@@H]5CO[C@@H](C)O[C@H]5[C@H](O)[C@H]3O)[C@H]3COC(=O)[C@H]23)OCO4)cc(OC)c1O [ETOPOSIDE],IC50,[7],23000 nM
same,IC50,[9],54000 nM
same,IC50,[10],3500 nM
CC(=O)O[C@H]1C(=O)[C@@]2(C)[C@H]([C@H](OC(=O)c3ccccc3)[C@]3(O)C[C@H](OC(=O)[C@H](O)[C@@H](NC(=O)c4ccccc4)c4ccccc4)C(C)=C1C3(C)C)[C@]1(OC(C)=O)CO[C@@H]1C[C@@H]2O [PACLITAXEL],IC50,[5],4.1 nM
same,IC50,[9],7.9 nM
same,Activity,[14],inactive
CC[C@]1(O)C[C@H]2CN(CCc3c([nH]c4ccccc34)[C@@](C(=O)OC)(c3cc4c(cc3OC)N(C=O)[C@H]3[C@@](O)(C(=O)OC)[C@H](OC(C)=O)[C@]5(CC)C=CCN6CC[C@]43[C@@H]65)C2)C1 [VINCRISTINE],IC50,[5],0.6 nM
same,IC50,[9],1.2 nM
